Measured values taken from ChEMBL document CHEMBL5724801, “EUbOPEN Chemogenomics Library - Multiplex” (2024).
Values joined by “and” are separate entries in the source; they are usually repeats but may differ in a detail not shown here. Equal entries are not always repeated.

System: HEK-293T
Assay: Multiplex assay against HEK293T
Assay type: toxicity, cell-based
Conditions: human
How it was run: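 Live cells were stained at seeding with Hoechst33342, BioTracker Green Microtubule Cytoskeleton Dye, MitoTracker Red and Annexin V Alexa Fluor 680, then imaged on a CQ1 microscope at 37°C and 5% CO2 after compound addition. CellPathfinder machine-learning gating split cells into Hoechst high-intensity objects or normal cells. Normal cells were split into healthy, pyknosed or fragmented nuclei, and pyknosed cells into mitotic or apoptotic. Tubulin, mitochondrial-mass and membrane-permeability phenotypes are per cents of healthy-nucleus cells.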

[1] = 12 h, 1 µM, compound concentration 1 uM
[2] = 12 h, 10 µM, compound concentration 10 uM
[3] = 24 h, 1 µM, compound concentration 1 uM
[4] = 24 h, 10 µM, compound concentration 10 uM
[5] = 48 h, 1 µM, compound concentration 1 uM
[6] = 48 h, 10 µM, compound concentration 10 uM

Compound: Cc1ccc(F)cc1C(=O)Nc1ccc(C(=O)N2Cc3cccn3Cc3ccccc32)c(Cl)c1 [LIXIVAPTAN]
- Population Apoptotic (%) [1]: 36% and 40%
- Population Fragmented Nuclei (%) [1]: 5% and 6%
- Population Healthy Nuclei (%) [1]: 83% and 74%
- Population Hoechst High Intensity Objects (%) [1]: 7% and 5%
- Population Membrane Permeable-Phenotype (%) [1]: 0%
- Population Mitochondria Different-Phenotype (%) [1]: 45% and 57%
- Population Mitotic Cells (%) [1]: 63% and 60%
- Population Normal (%) [1]: 92% and 94%
- Population Pyknosed Nuclei (%) [1]: 10% and 19%
- Population Tubulin-Different-Phenotype (%) [1]: 38% and 32%
- Total Cell Count [1]: 486 and 335
- Population Apoptotic (%) [2]: 46% and 50%
- Population Fragmented Nuclei (%) [2]: 6%
- Population Healthy Nuclei (%) [2]: 70% and 67%
- Population Hoechst High Intensity Objects (%) [2]: 10% and 6%
- Population Membrane Permeable-Phenotype (%) [2]: 0% and 1%
- Population Mitochondria Different-Phenotype (%) [2]: 75% and 81%
- Population Mitotic Cells (%) [2]: 53% and 50%
- Population Normal (%) [2]: 89% and 93%
- Population Pyknosed Nuclei (%) [2]: 22% and 25%
- Population Tubulin-Different-Phenotype (%) [2]: 78% and 67%
- Total Cell Count [2]: 339 and 357
- Population Apoptotic (%) [3]: 30% and 36%
- Population Fragmented Nuclei (%) [3]: 9% and 10%
- Population Healthy Nuclei (%) [3]: 77% and 76%
- Population Hoechst High Intensity Objects (%) [3]: 5% and 7%
- Population Membrane Permeable-Phenotype (%) [3]: 0%
- Population Mitochondria Different-Phenotype (%) [3]: 30% and 42%
- Population Mitotic Cells (%) [3]: 69% and 63%
- Population Normal (%) [3]: 94% and 92%
- Population Pyknosed Nuclei (%) [3]: 13%
- Population Tubulin-Different-Phenotype (%) [3]: 24% and 22%
- Total Cell Count [3]: 595 and 423
- Population Apoptotic (%) [4]: 37% and 58%
- Population Fragmented Nuclei (%) [4]: 5% and 8%
- Population Healthy Nuclei (%) [4]: 69% and 72%
- Population Hoechst High Intensity Objects (%) [4]: 7% and 6%
- Population Membrane Permeable-Phenotype (%) [4]: 0%
- Population Mitochondria Different-Phenotype (%) [4]: 74% and 78%
- Population Mitotic Cells (%) [4]: 62% and 41%
- Population Normal (%) [4]: 92% and 93%
- Population Pyknosed Nuclei (%) [4]: 24% and 19%
- Population Tubulin-Different-Phenotype (%) [4]: 71% and 69%
- Total Cell Count [4]: 392 and 401
- Population Apoptotic (%) [5]: 22% and 17%
- Population Fragmented Nuclei (%) [5]: 12%
- Population Healthy Nuclei (%) [5]: 80%
- Population Hoechst High Intensity Objects (%) [5]: 2% and 4%
- Population Membrane Permeable-Phenotype (%) [5]: 0%
- Population Mitochondria Different-Phenotype (%) [5]: 19% and 24%
- Population Mitotic Cells (%) [5]: 77% and 82%
- Population Normal (%) [5]: 97% and 95%
- Population Pyknosed Nuclei (%) [5]: 6% and 7%
- Population Tubulin-Different-Phenotype (%) [5]: 17% and 21%
- Total Cell Count [5]: 995 and 643
- Population Apoptotic (%) [6]: 43% and 46%
- Population Fragmented Nuclei (%) [6]: 9% and 11%
- Population Healthy Nuclei (%) [6]: 74%
- Population Hoechst High Intensity Objects (%) [6]: 7% and 8%
- Population Membrane Permeable-Phenotype (%) [6]: 0%
- Population Mitochondria Different-Phenotype (%) [6]: 72% and 71%
- Population Mitotic Cells (%) [6]: 56% and 53%
- Population Normal (%) [6]: 92% and 91%
- Population Pyknosed Nuclei (%) [6]: 16% and 14%
- Population Tubulin-Different-Phenotype (%) [6]: 69% and 59%
- Total Cell Count [6]: 489 and 437

Compound: CC(C)CC(=O)Nc1cncc(-c2ccc3[nH]nc(-c4nc5c(-c6cccc(F)c6)cncc5[nH]4)c3c2)c1 [LORECIVIVINT]
- Population Apoptotic (%) [1]: 14.17% and 27.84%
- Population Fragmented Nuclei (%) [1]: 5.95% and 3.7%
- Population Hoechst High Intensity Objects (%) [1]: 0%
- Population Membrane Permeable-Phenotype (%) [1]: 0% and 14.29%
- Population Mitochondria Different-Phenotype (%) [1]: 48.15% and 42.86%
- Population Mitotic Cells (%) [1]: 85.83% and 72.16%
- Population Normal (%) [1]: 100%
- Population Pyknosed Nuclei (%) [1]: 64.86% and 89.81%
- Population Tubulin-Different-Phenotype (%) [1]: 64.81% and 57.14%
- Total Cell Count [1]: 185 and 108
- Population Apoptotic (%) [2]: 42.93% and 42.98%
- Population Fragmented Nuclei (%) [2]: 3.44% and 7.88%
- Population Healthy Nuclei (%) [2]: 23.66% and 18.79%
- Population Hoechst High Intensity Objects (%) [2]: 0%
- Population Membrane Permeable-Phenotype (%) [2]: 3.23%
- Population Mitochondria Different-Phenotype (%) [2]: 19.35% and 6.45%
- Population Mitotic Cells (%) [2]: 57.07% and 57.02%
- Population Normal (%) [2]: 100%
- Population Pyknosed Nuclei (%) [2]: 72.9% and 73.33%
- Total Cell Count [2]: 262 and 165
- Population Apoptotic (%) [3]: 54.44% and 66.67%
- Population Fragmented Nuclei (%) [3]: 8.33% and 5.61%
- Population Hoechst High Intensity Objects (%) [3]: 0.64% and 0%
- Population Membrane Permeable-Phenotype (%) [3]: 0%
- Population Mitochondria Different-Phenotype (%) [3]: 83.02% and 75%
- Population Mitotic Cells (%) [3]: 45.56% and 33.33%
- Population Normal (%) [3]: 99.36% and 100%
- Population Pyknosed Nuclei (%) [3]: 57.69% and 86.92%
- Population Tubulin-Different-Phenotype (%) [3]: 94.34% and 50%
- Total Cell Count [3]: 157 and 107
- Population Apoptotic (%) [4]: 59.46% and 44.57%
- Population Fragmented Nuclei (%) [4]: 4.4% and 5.7%
- Population Healthy Nuclei (%) [4]: 25.79% and 17.54%
- Population Hoechst High Intensity Objects (%) [4]: 0.93% and 0%
- Population Membrane Permeable-Phenotype (%) [4]: 3.66% and 10%
- Population Mitotic Cells (%) [4]: 40.54% and 55.43%
- Population Normal (%) [4]: 99.07% and 100%
- Population Pyknosed Nuclei (%) [4]: 69.81% and 76.75%
- Population Tubulin-Different-Phenotype (%) [4]: 34.15% and 12.5%
- Total Cell Count [4]: 321 and 228
- Population Apoptotic (%) [5]: 79.78% and 84.11%
- Population Fragmented Nuclei (%) [5]: 10.98% and 4.07%
- Population Hoechst High Intensity Objects (%) [5]: 1.2% and 0%
- Population Mitochondria Different-Phenotype (%) [5]: 82.46% and 45.45%
- Population Mitotic Cells (%) [5]: 20.22% and 15.89%
- Population Normal (%) [5]: 98.8% and 100%
- Population Pyknosed Nuclei (%) [5]: 54.27% and 86.99%
- Population Tubulin-Different-Phenotype (%) [5]: 73.68% and 63.64%
- Total Cell Count [5]: 166 and 123
- Population Apoptotic (%) [6]: 54.1% and 55.85%
- Population Fragmented Nuclei (%) [6]: 3.22% and 5.44%
- Population Healthy Nuclei (%) [6]: 24.93% and 15.9%
- Population Hoechst High Intensity Objects (%) [6]: 0.27% and 0.42%
- Population Membrane Permeable-Phenotype (%) [6]: 2.15% and 5.26%
- Population Mitochondria Different-Phenotype (%) [6]: 30.11% and 18.42%
- Population Mitotic Cells (%) [6]: 45.9% and 44.15%
- Population Normal (%) [6]: 99.73% and 99.58%
- Population Pyknosed Nuclei (%) [6]: 71.85% and 78.66%
- Population Tubulin-Different-Phenotype (%) [6]: 15.05% and 18.42%
- Total Cell Count [6]: 374 and 240
